{
  "source": "ChEMBL document CHEMBL4270656",
  "about": "“Synthesis and evaluation of 2-substituted 4(3H)-quinazolinone thioether derivatives as monoamine oxidase inhibitors” (Bioorg Med Chem, 2018)",
  "key": {"[1]": {"target": "T1, Amine oxidase [flavin-containing] A (Homo sapiens, UniProt P21397)", "T1 sequence (P21397 whole entry)": "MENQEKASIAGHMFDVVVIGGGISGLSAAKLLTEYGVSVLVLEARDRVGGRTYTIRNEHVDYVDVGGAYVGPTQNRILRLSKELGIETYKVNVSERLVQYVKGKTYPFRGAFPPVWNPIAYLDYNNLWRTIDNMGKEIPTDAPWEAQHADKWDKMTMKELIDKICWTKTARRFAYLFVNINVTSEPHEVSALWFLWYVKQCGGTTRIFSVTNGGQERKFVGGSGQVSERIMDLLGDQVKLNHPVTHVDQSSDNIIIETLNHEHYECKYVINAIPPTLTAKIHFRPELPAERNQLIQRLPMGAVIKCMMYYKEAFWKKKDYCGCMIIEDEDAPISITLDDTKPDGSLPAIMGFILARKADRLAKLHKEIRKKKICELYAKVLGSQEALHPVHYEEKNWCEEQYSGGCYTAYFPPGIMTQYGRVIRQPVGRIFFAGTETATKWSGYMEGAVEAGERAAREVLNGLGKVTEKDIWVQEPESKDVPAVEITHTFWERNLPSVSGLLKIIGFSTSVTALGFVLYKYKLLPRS", "test": "Inhibition of recombinant human MAO-A at 100 uM using kynuramine as substrate after 20 mins by fluorescence spectrophotometric analysis", "outline": "(§1)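 Recombinant human enzyme from insect-cell microsomes, MAO-A 0.0075 or MAO-B 0.015 mg protein/mL, in 100 mM potassium phosphate pH 7.4 made isotonic with KCl. Kynuramine 50 µM, inhibitor up to 100 µM, DMSO 4% final. 20 min at 37 °C, stopped with 2 N NaOH. 4-Hydroxyquinoline read by fluorescence (ex 310/em 400 nm) against a calibration curve.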"}, "[2]": {"target": "T2, Amine oxidase [flavin-containing] B (Homo sapiens, UniProt P27338)", "T2 sequence (P27338 whole entry)": "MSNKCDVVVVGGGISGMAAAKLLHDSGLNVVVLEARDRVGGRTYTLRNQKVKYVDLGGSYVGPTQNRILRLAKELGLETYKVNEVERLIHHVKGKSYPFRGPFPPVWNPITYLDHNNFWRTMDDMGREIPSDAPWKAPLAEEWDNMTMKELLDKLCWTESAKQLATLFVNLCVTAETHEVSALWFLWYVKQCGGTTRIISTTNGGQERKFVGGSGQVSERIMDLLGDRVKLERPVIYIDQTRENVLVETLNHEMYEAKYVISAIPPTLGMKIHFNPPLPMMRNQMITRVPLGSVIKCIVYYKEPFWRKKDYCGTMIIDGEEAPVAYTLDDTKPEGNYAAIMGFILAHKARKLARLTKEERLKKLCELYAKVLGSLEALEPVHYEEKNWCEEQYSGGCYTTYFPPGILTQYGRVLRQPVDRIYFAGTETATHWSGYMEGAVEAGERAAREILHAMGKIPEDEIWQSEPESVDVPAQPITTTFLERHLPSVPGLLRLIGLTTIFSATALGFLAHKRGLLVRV", "test": "Inhibition of recombinant human MAO-B using kynuramine as substrate after 20 mins by fluorescence spectrophotometric analysis"}, "Homo sapiens": {"species": "Homo sapiens", "test": "Selectivity index, ratio of IC50 for recombinant human MAO-A by IC50 for recombinant human MAO-B", "outline": "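IC50 values for MAO-A and MAO-B taken from kynuramine fluorescence assays (0.003–100 µM inhibitor, 20 min at 37 °C) and fitted by one-site competition. Triplicate means. Index is IC50(MAO-A)/IC50(MAO-B).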"}, "[3]": {"target": "T2, Amine oxidase [flavin-containing] B", "test": "Inhibition of recombinant human MAO-B at 100 uM using kynuramine as substrate after 20 mins by fluorescence spectrophotometric analysis", "outline": "as §1"}, "[4]": {"target": "T2, Amine oxidase [flavin-containing] B", "test": "Inhibition of recombinant human MAO-B using kynuramine as substrate assessed as enzyme activity recovered after 20 mins by fluorescence spectrophotometric analysis", "set-up": "scale not given: the % may be the effect or the level left", "outline": "(§2)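 Pre-incubated 15 min at 37 °C, then dialysed 24 h at 4 °C (10 kDa cut-off) with buffer changes at 3 and 7 h. Diluted twofold with kynuramine (50 µM final), run 20 min at 37 °C, read by fluorescence. Triplicate; activity relative to inhibitor-free dialysed control.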"}, "[5]": {"target": "T2, Amine oxidase [flavin-containing] B", "test": "Competitive inhibition of recombinant human MAO-B using kynuramine as substrate after 20 mins by Lineweaver-Burk plot analysis", "outline": "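Human MAO-B (insect-cell microsome, 0.015 mg/mL final) in 100 mM potassium phosphate pH 7.4 made isotonic with KCl. Six Lineweaver-Burk plots: one without inhibitor and five at 1/4, 1/2, 3/4, 1 and 1 1/4 × IC50. Kynuramine 15–250 µM, eight levels per plot. 20 min at 37 °C, NaOH stop, 4-hydroxyquinoline fluorescence. Ki taken from slopes plotted against inhibitor concentration.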"}, "[6]": {"target": "T2, Amine oxidase [flavin-containing] B", "test": "Reversible inhibition of recombinant human MAO-B using kynuramine as substrate assessed as recovery of enzyme activity at 4 times IC50 preincubated for 15 mins followed by dialysis for 24 hrs and subsequent addition of substrate measured after 20 mins by fluorescence spectrophotometric analysis relative to control", "set-up": "scale not given: the % may be the effect or the level left", "outline": "as §2"}},
  "data": [
    {"smiles": "Oc1nc(SCc2cccc(F)c2)nc2ccccc12", "values": [
      {"measurement": "inhibition (INH)", "setting": "[1]", "result": "Not Active"},
      {"measurement": "IC50", "setting": "[2]", "result": 2.5, "unit": "µM"},
      {"measurement": "Ratio IC50", "setting": "Homo sapiens", "result": "> 40"}
    ]},
    {"smiles": "O=c1[nH]c(SCc2ccc(C(F)(F)F)cc2)nc2ccccc12", "values": [
      {"measurement": "inhibition (INH)", "setting": "[1]", "result": "Not Active"},
      {"measurement": "IC50", "setting": "[2]", "result": 0.7, "unit": "µM"},
      {"measurement": "Ratio IC50", "setting": "Homo sapiens", "result": "> 143"}
    ]},
    {"smiles": "O=c1[nH]c(SCc2ccncc2)nc2ccccc12", "values": [
      {"measurement": "inhibition (INH)", "setting": "[1]", "result": "Not Active"},
      {"measurement": "inhibition (INH)", "setting": "[3]", "result": "Not Active"}
    ]},
    {"smiles": "O=C(CSc1nc(O)c2ccccc2n1)c1ccccc1", "values": [
      {"measurement": "inhibition (INH)", "setting": "[1]", "result": "Not Active"},
      {"measurement": "IC50", "setting": "[2]", "result": 31.8, "unit": "µM"},
      {"measurement": "Ratio IC50", "setting": "Homo sapiens", "result": "> 3.1"}
    ]},
    {"smiles": "O=c1[nH]c(SCc2cccc(Br)c2)nc2ccccc12", "values": [
      {"measurement": "inhibition (INH)", "setting": "[1]", "result": "Not Active"},
      {"measurement": "IC50", "setting": "[2]", "result": 0.208, "unit": "µM"},
      {"measurement": "Ratio IC50", "setting": "Homo sapiens", "result": "> 481"}
    ]},
    {"smiles": "Oc1nc(SCc2ccc(Cl)cc2)nc2ccccc12", "values": [
      {"measurement": "inhibition (INH)", "setting": "[1]", "result": "Not Active"},
      {"measurement": "IC50", "setting": "[2]", "result": 0.482, "unit": "µM"},
      {"measurement": "Ratio IC50", "setting": "Homo sapiens", "result": "> 207"}
    ]},
    {"smiles": "O=c1[nH]c(SCCCc2ccccc2)nc2ccccc12", "values": [
      {"measurement": "inhibition (INH)", "setting": "[1]", "result": "Not Active"},
      {"measurement": "IC50", "setting": "[2]", "result": 5.99, "unit": "µM"},
      {"measurement": "Ratio IC50", "setting": "Homo sapiens", "result": "> 17"}
    ]},
    {"smiles": "O=c1[nH]c(SCc2ccc(Br)cc2)nc2ccccc12", "values": [
      {"measurement": "inhibition (INH)", "setting": "[1]", "result": "Not Active"},
      {"measurement": "IC50", "setting": "[2]", "result": 0.779, "unit": "µM"},
      {"measurement": "Ratio IC50", "setting": "Homo sapiens", "result": "> 128"}
    ]},
    {"smiles": "Oc1nc(SCc2cccc(Cl)c2)nc2ccccc12", "values": [
      {"measurement": "inhibition (INH)", "setting": "[1]", "result": "Not Active"},
      {"measurement": "IC50", "setting": "[2]", "result": 0.23, "unit": "µM"},
      {"measurement": "Ratio IC50", "setting": "Homo sapiens", "result": "> 435"}
    ]},
    {"smiles": "O=c1[nH]c(SCc2ccc(I)cc2)nc2ccccc12", "values": [
      {"measurement": "inhibition (INH)", "setting": "[1]", "result": "Not Active"},
      {"measurement": "inhibition (INH)", "setting": "[3]", "result": "Not Active"}
    ]},
    {"smiles": "Oc1nc(SCCOc2ccccc2)nc2ccccc12", "values": [
      {"measurement": "inhibition (INH)", "setting": "[1]", "result": "Not Active"},
      {"measurement": "IC50", "setting": "[2]", "result": 1.24, "unit": "µM"},
      {"measurement": "Ratio IC50", "setting": "Homo sapiens", "result": "> 81"}
    ]},
    {"smiles": "O=c1[nH]c(SCc2cccc(I)c2)nc2ccccc12", "values": [
      {"measurement": "inhibition (INH)", "setting": "[1]", "result": "Not Active"},
      {"measurement": "IC50", "setting": "[2]", "result": 0.142, "unit": "µM"},
      {"measurement": "Ratio IC50", "setting": "Homo sapiens", "result": "> 704"},
      {"measurement": "Activity", "setting": "[4]", "result": 46, "unit": "%"},
      {"measurement": "Ki", "setting": "[5]", "result": 0.068, "unit": "µM"},
      {"measurement": "Activity", "setting": "[6]", "result": 108, "unit": "%"}
    ]},
    {"smiles": "O=c1[nH]c(SCc2ccccc2)nc2ccccc12", "values": [
      {"measurement": "inhibition (INH)", "setting": "[1]", "result": "Not Active"},
      {"measurement": "IC50", "setting": "[2]", "result": 3.03, "unit": "µM"},
      {"measurement": "Ratio IC50", "setting": "Homo sapiens", "result": "> 33"}
    ]},
    {"smiles": "O=c1[nH]c(SCc2ccc(F)cc2)nc2ccccc12", "values": [
      {"measurement": "inhibition (INH)", "setting": "[1]", "result": "Not Active"},
      {"measurement": "IC50", "setting": "[2]", "result": 0.566, "unit": "µM"},
      {"measurement": "Ratio IC50", "setting": "Homo sapiens", "result": "> 177"}
    ]}
  ]
}
